Laboratory results published in PubChem BioAssay.
The source made the active and inactive calls.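 Rule for the calls, unless noted: active = inhibition above 20% together with a positive visual image hit; inconclusive = visual image hit but inhibition not above 20%; inactive = no visual image hit.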

Columns and labels:
[1] = inhibitors of TNFa-induced NFkB p65 translocation, primary screen, imaging, HUVEC, MLSMR starter and 10KST1 sets (AID 438); conditions: HUVEC TNFa-induced p65 nuclear translocation; cell count: measured here: nuclei count (cytotoxicity indicator), at 2.08 µM; inhibition: at 2 µM, stronger effect = higher value, 0% TNFa-plus-vehicle, 100% no-TNFa wells;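 note: compound added about 3h40 before a 20 min TNFalpha stimulation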;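 for inhibition: signal is the nuclear over cytoplasmic p65 intensity ratio per well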
[2] = inhibitors of E-selectin induction by TNFa, primary screen, imaging, HUVEC, immunofluorescence, MLSMR starter and 10KST1 sets (AID 487;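 active = visually confirmed hit in the image check and inhibition above 20%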;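 for inhibition: signal is fraction of cell area covered by stained E-selectin grains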;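 for nuclei count: 100% = median nuclei count of all wells on the same plate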); conditions: HUVEC TNFalpha-induced E-selectin immunofluorescence imaging, at 2 µM; inhibition: stronger effect = higher value; nuclei count: measured here: cell number, toxicity
[3] = DUSP6 inhibitors restoring Erk phosphorylation by chemical complementation, primary imaging in DUSP6-transfected HeLa (AID 609;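 active = compounds giving at least 50% inhibition in the cell-based MKP-3 phosphatase rescue imaging test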;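 for inhibition: phospho-Erk level distribution per well compared with pooled transfected vehicle control wells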); conditions: HeLa MKP-3 transfected, phospho-Erk imaging KS statistic, at 10 µM, cells stimulated with TPA for 15 min
[4] = biological target: Dual specificity protein phosphatase 6 (Homo sapiens) (UniProt Q16828); assay: as above; conditions: HeLa MKP-3 transfected, phospho-Erk imaging KS statistic; at 10 µM; stronger effect = higher value; cells stimulated with TPA for 15 min
[5] = biological target: Voltage-gated potassium channel subunit beta-2 (Rattus norvegicus) (UniProt P62483); assay: KvBeta enzyme negative modulators, primary screen, biochemical, NADPH fluorescence (AID 622;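 active = fluorescence slope higher than the sample average by over 3 SD, cut at about -0.22 in these data, passing the limit was not always enough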;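 note: slope of raw intensity against log time taken from 70 to 1610 s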); conditions: recombinant KvBeta, 4-cyanobenzaldehyde reduction, at 10 µM, stronger effect = higher value
[6] = biological target: Voltage-gated potassium channel subunit beta-2 (Rattus norvegicus) (UniProt P62483); assay: KvBeta positive modulators, primary screen, biochemical, NADPH fluorescence (AID 623;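 active = NADPH fluorescence slope more negative than the mean of all samples by about 3 SD, 99.7% confidence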;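 note: fluorescence intensity change per second fitted from 20 to 320 s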); conditions: Recombinant KvBeta, NADPH fluorescence decrease slope, 10 min; at 10 µM; stronger effect = lower value
[7] = biological target: Alpha-2C adrenergic receptor (Homo sapiens) (UniProt P18825); assay: modulators of alpha2C/GIRK thallium flux, primary screen, cell-based, HEK293 alpha2C/GIRK1/2 (AID 624;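 active = fluorescence slope after compound addition differing from the mean of all screened samples at 99.7% confidence, in either direction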;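 note: slope of fluorescence ratio to pre-addition baseline per second over 15 to 24 s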); conditions: thallium flux BTC fluorescence, at 10 µM, actives lie on both sides
[8] = inhibitors of larval lipid processing in zebrafish, primary screen, whole organism, PED6 fluorescence, gall bladder and intestine (AID 686;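 active = a full or partial loss of lipid-probe fluorescence in the fish gall bladder, intestine or both, judged by eye; inactive = no fluorescence loss, or compound toxic to the fish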;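 note: larvae 5 to 7 days old with five fish per well; signal comes from phospholipase A2 cleavage of quenched PED6 carried via bile; overnight exposure to compound and PED6 before scoring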); conditions: Zebrafish larvae PED6 lipid processing, fluorescence scoring; screened at 20 µM (by protocol)
Summary of the method: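 Test system – live zebrafish larvae aged 5-7 days, whole organism · Buffer or medium – E3 fish medium · Reagent – quenched phospholipase substrate PED6, 100 nM final, ingested by larvae · Doses – 20 µM single dose · Incubation – overnight compound and PED6 incubation · Technique – visual fluorescence microscopy scoring of gall bladder, gut · Read-out basis – visual per-well fluorescence inhibition score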

[9] = inhibitors of Chlamydomonas gravitaxis, primary screen, whole organism, Chlamydomonas reinhardtii, WT vs cilia-less mutant, absorbance, 96-well (AID 463189;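 active = inhibition at or above 50% relative to wild type and mutant plate controls; inactive = inhibition below 50%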;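 note: 0% = wild type cc124 cells in DMSO and 100% = ciliumless bld1 mutant cells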); conditions: OD600 absorbance, 2 days, at 10 µM, stronger effect = higher value
[10] = measured here: cell density z-score
[11] = measured here: nuclear c-Myc green intensity z-score
[12] = measured here: nuclear pErk red intensity z-score, stronger effect = higher value

Sequence of Dual specificity protein phosphatase 6 (Homo sapiens) (Q16828 whole entry, looked up): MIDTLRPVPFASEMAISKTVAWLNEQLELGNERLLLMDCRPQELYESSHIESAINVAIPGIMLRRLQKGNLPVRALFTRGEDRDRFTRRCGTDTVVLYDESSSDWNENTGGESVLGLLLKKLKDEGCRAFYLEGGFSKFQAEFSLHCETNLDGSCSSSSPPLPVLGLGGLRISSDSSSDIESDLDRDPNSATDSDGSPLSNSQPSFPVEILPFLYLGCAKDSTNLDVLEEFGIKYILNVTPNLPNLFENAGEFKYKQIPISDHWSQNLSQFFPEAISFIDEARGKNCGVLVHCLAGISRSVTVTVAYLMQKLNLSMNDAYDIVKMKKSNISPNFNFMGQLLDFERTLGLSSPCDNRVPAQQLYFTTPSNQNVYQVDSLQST
Sequence of Alpha-2C adrenergic receptor (Homo sapiens) (P18825 whole entry, looked up): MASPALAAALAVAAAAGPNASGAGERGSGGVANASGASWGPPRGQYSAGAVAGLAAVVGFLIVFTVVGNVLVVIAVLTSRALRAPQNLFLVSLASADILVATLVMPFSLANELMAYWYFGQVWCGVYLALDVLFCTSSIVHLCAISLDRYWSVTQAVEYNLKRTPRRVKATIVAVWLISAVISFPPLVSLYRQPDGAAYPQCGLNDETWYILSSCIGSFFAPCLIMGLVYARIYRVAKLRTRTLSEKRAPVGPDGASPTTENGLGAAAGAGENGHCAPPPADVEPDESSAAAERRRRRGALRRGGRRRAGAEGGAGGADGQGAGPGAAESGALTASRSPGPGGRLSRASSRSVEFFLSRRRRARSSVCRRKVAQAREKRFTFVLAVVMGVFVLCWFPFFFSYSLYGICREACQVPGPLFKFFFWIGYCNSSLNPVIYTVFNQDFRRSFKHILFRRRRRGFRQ
Sequence of Voltage-gated potassium channel subunit beta-2 (Rattus norvegicus) (P62483 whole entry, looked up): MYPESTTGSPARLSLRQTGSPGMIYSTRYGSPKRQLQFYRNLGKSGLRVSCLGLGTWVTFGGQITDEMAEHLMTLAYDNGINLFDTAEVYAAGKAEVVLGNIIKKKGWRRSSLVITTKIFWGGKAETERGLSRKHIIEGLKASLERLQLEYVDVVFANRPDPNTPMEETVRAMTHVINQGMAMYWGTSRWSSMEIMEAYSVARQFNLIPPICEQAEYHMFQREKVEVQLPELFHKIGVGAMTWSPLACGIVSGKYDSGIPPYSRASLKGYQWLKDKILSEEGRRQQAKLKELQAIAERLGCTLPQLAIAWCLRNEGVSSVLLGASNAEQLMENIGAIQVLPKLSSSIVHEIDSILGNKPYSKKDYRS

| Compound | cell count [1] | inhibition [1] | inhibition [2] | nuclei count [2] [%] | z-score [3, 10] | z-score [3, 11] | z-score [3, 12] | inhibition [4] | fluorescence slope [5] | NADPH fluorescence slope [6] | slope [7] | outcome [8] | inhibition [9] |
| --- | --- | --- | --- | --- | --- | --- | --- | --- | --- | --- | --- | --- | --- |
| Fc1ccc2[nH]c3c(N4CCN(C5CCCCC5)CC4)ncnc3c2c1 | 501 | -4.2% (inactive) | -68.6% (inactive) | 153 | -1.35 | 0.234 | 1.42 | -6.48% (inactive) | -0.152 (inactive) | -1.9e-06 (inactive) | 0.00383 (inactive) | inactive | 128% (active) |
| Oc1ccccc1-c1nc(NCc2ccco2)c2ccccc2n1 | 332 | 1.4% (inactive) | -50.6% (inactive) | 151 | -1.1 | 2.11 | -0.675 | -7.01% (inactive) | -0.396 (inactive) | -0.000126 (inactive) | 0.00698 (inactive) |  | -8.43% (inactive) |
| CC1(C)Cc2c(C#N)c(N3CCOCC3)nc(-c3ccccc3)c2CO1 | 600 | -14.3% (inactive) | -25.8% (inactive) | 109 | -0.0371 | -0.989 | 0.333 | 3.66% (inactive) | -0.424 (inactive) | -7.6e-05 (inactive) | 0.0042 (inactive) | inactive | -17.1% (inactive) |
| COc1ccccc1N(Cc1cc2cccc(C)c2[nH]c1=O)C(=O)C(C)C | 355 | -9.7% (inactive) | -118% (inactive) | 171 | 1.34 | -1.06 | -1.74 | 43.8% (inactive) | -0.449 (inactive) | -0.000154 (inactive) | 0.00657 (inactive) |  | 28.4% (inactive) |
| CCCCOc1cccc(-c2nnc(N)s2)c1 | 629 | -13.6% (inactive) | 29.1% (inactive) | 161 | -0.391 | 0.503 | -0.82 | -13.3% (inactive) | -0.395 (inactive) | -4.2e-05 (inactive) | 0.00766 (inactive) | inactive | -2.21% (inactive) |
| CCOc1ccc(C2C(C#N)=C(N)SC(N)=C2C#N)cc1OC | 654 | -21.3% (inactive) | 22.8% (inactive) | 177 | 0.539 | -1.2 | 0.0794 | -3.95% (inactive) | -0.291 (inactive) | -3e-05 (inactive) | 0.00675 (inactive) | inactive | 5.29% (inactive) |
| CCOC(=O)CC1=NC(=O)CS1 | 636 | -20.6% (inactive) | -40.7% (inactive) | 179 | -0.153 | -1.04 | 1.51 | -5.62% (inactive) | -0.455 (inactive) | -5.7e-05 (inactive) | 0.00579 (inactive) | inactive | 11.6% (inactive) |
| Cc1ccc(C2C(C(=O)c3cc4ccccc4o3)=C(O)C(=O)N2CCCN(C)C)cc1 (configuration not stated) | 445 | -4.5% (inactive) | -30.5% (inactive) | 161 | -0.136 | -1.28 | 0.773 | -2.91% (inactive) | -0.414 (inactive) | -4.9e-05 (inactive) | 0.00603 (inactive) | inactive | -1.22% (inactive) |
| COc1ccc(N/C=C(\C#N)c2nc3ccccc3n2C)c(OC)c1 | 367 | -0.5% (inactive) | -18% (inactive) | 138 | -0.0541 | -0.725 | 2.53 | 1.75% (inactive) | -0.426 (inactive) | -0.000158 (inactive) | 0.00463 (inactive) |  | 1.37% (inactive) |
| CC1CN(C2CCN(C(=O)c3ccccc3Cl)CC2)CC(C)O1 (configuration not stated) | 445 | -0.2% (inactive) | -214% (inactive) | 151 | -0.321 | -1.49 | -0.453 | -5.62% (inactive) | -0.348 (inactive) | -1.1e-05 (inactive) | 0.00459 (inactive) | inactive | 0.742% (inactive) |
